“And” between values parts separate entries of the source, which are not always exact repeats. Identical values can stand only once. The source made the active and inactive calls. The rule behind the calls is not given here.

Series [1] has as its system SK-N-SH. Briefly: Cytoprotective activity against 26S proteasome inhibitor MG132-induced stress in human SK-N-SH cells assessed as cell viability treated 1 hr before MG132 challenge measured after 24 hrs. It counts as functional, cell-based. Particulars: Homo sapiens, SK-N-SH; read-out: EC50. The method in brief:
(§1)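 SK-N-SH cells, 12,500/well, exposed to compound 1 h ahead of MG-132 (5 µM final), then 24 h. Viability by ATPlite-1step luminescence; increased ATP% = (RLU compound − RLU DMSO)/RLU DMSO ×100, with DMSO as negative control. Tested 0.3–80 µM in twofold steps; EC50 from nonlinear regression curve fit; max cytoprotection >60% scored active.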

In series [2] the target is T1, Heat shock factor protein 1 (Homo sapiens) (UniProt Q00613).
T1 sequence (whole entry): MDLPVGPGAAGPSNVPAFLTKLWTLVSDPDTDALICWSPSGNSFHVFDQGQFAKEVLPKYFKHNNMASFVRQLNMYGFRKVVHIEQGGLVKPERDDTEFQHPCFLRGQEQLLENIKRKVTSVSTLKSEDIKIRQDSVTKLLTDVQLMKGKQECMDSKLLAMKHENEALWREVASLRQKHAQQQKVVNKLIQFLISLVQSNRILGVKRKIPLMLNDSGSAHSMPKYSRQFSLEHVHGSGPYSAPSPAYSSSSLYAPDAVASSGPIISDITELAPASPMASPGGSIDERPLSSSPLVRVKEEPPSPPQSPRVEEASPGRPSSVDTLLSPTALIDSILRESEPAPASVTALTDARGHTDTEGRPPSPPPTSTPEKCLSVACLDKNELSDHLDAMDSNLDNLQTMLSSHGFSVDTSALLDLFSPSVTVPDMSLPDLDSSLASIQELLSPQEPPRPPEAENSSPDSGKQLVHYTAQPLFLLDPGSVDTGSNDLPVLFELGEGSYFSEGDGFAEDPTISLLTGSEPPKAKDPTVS
Nature of the series: Transcriptional activation of HSF1 in human HeLa cells assessed as granule formation treated for 3 hrs at 37 degC without heat shock by immunocytochemical staining.

For series [3], the target named is T2, Heat shock factor protein 1 (Homo sapiens, UniProt Q00613).
T2 sequence (Q00613 whole entry): T1 sequence (whole entry)
Nature of the series: Transcriptional activation of HSF1 in heat shock stress-induced human HeLa cells assessed as granule formation at 80 uM treated 1 hr before heat shock challenge measured after 2 hrs by immunocytochemical staining. It counts as cell-based.

For series [4], the system named is HeLa. Briefly: Cytotoxicity against human HeLa cells at 80 uM by MTS assay. Type of series: cell-based.
Series [5] in a line: Cytotoxicity against human SK-N-SH cells by MTS assay. Type of series: cell-based. The gist of the method:
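SK-N-SH cells, 14,000/well, seeded in DMEM with 10% FBS 18 h before compound (1:200 dilution; final 0.3–80 µM). MTS read-out; % inhibition = (MTS DMSO − MTS compound)/MTS DMSO ×100; CC50 by nonlinear regression; average SD across runs 14%.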

Series [6] can be described thus: Cytotoxicity against human HeLa cells by MTS assay. It counts as cell-based. In general terms: Tetrazolium assays rely on reduction of a dye to a coloured formazan, in cell work by metabolically active cells.
The next series relates to PC-12. Nature of the series: Cytoprotective activity against tunicamycin-induced endoplasmic reticulum stress in rat PC12 cells assessed as viability after 43 hrs relative to control. It counts as functional. The method in brief: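 PC12 cells, 5000/well, differentiated with NGF (50 ng/ml final) for 5–7 days until neurites appear. Compound (1:20 dilution) given together with tunicamycin (750 ng/mL final) for 43 h at 37 °C. Viability by ATPlite; ATP increase expressed against the DMSO plus tunicamycin control.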

Series [7] deals with T1, Heat shock factor protein 1 (Homo sapiens). Briefly: Transcriptional activation of HSF1 in heat shock stress-induced human HeLa cells assessed as granule formation treated 1 hr before heat shock challenge measured after 2 hrs by immunocytochemical staining. Type of series: cell-based. The gist of the method:
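HeLa cells given compound 1 h, then heat shock at 41 °C for 2 h without recovery; HSF1 immunocytochemical staining, quantified by high-content imaging. Range 0.3–80 µM, twofold dilution, 200-fold overall.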

Series [8] concerns SK-N-SH. Nature of the series: Decrease in human SK-N-SH cells proliferation upto 20 uM by Click-iT assay. It counts as functional, cell-based. The method in brief:
(§2)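 Click-iT cell proliferation assay, run on HeLa and SK-N-SH cells across 0–20 µM compound.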

Series [9] deals with HeLa. Nature of the series: Stimulation of human HeLa cells proliferation upto 20 uM by Click-iT assay. Type of series: functional, cell-based. The gist of the method: as §2
Series [10] has as its system HeLa. Briefly: Increase in HSP70 expression in heat shock stress-induced human HeLa cells assessed as granule formation after 2 hrs of recovery time by immunocytochemical staining. It counts as functional, cell-based. The method in brief:
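HeLa cells heat-shocked at 41 °C; HSP70 immunocytochemical staining 2 h after heat shock; automated image acquisition, quantifying HSP70 granule count and total granule area.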

In series [11] the test system is SK-N-SH. Briefly: Cytoprotective activity against MG132-induced stress in human SK-N-SH cells assessed as survivality treated 1 hr before MG132 challenge measured after 24 hrs relative to control. Type of series: functional. The method in brief:
as §1

Turning to `OC(CO/N=C(\Cl)c1nc2ccccc2o1)CN1CCC(F)CC1` (configuration not stated), in the series on SK-N-SH [1], the EC50 (usually the concentration needed to bring the measured effect to its halfway point) was determined as 18.8 µM. Besides, the result in [2] was inactive. The Activity in series [3] is 63%. Further, the Inhibition (commonly the relative decrease from the control value, in per cent) with HeLa [4] turned out to be 35%. Also, the CC50 – broadly, the concentration at which the toxic effect on the cells reaches its halfway point – in [5] is 52.6 µM.

On to `CC(C)N(CC(O)CO/N=C(\Cl)c1nc2ccccc2o1)C(C)C` (configuration not stated), for which, in the series on SK-N-SH [1], the EC50 came to 14.7 µM. For the same compound, the CC50 came to 45 µM in [6] and 30.8 µM in series [5]. The outcome in [2] was inactive. Further, the Activity with PC-12 is >150% and 300%.

Consider `O=C(NCC(O)CO/N=C(\Cl)c1nc2ccccc2o1)N1CCCCC1` (configuration not stated), for which the concentration giving a half-maximal response (EC50) in the series on SK-N-SH [1] worked out at 43.6 µM. Moreover, the CC50 stood at 46.9 µM in series [6] and 59.6 µM in [5]. Moreover, the result in series [2] and in series [7] was inactive. For the same compound, the Activity in series [3] is on record as 28%.

With `CCCN(CC(O)CO/N=C(\Cl)c1nc2ccccc2o1)C(C)C` (configuration not stated), in the series on SK-N-SH [1], the 50% effective concentration (EC50) was 8.9 µM. Further, the CC50 in series [6] is 57.6 µM; in [5], 50.4 µM. The result (in [2]; with HeLa [9]) was inactive. Moreover, the outcome in the series with SK-N-SH [8] was Active.

With `OC(CO/N=C(\Cl)c1nc2ccccc2o1)CN1CCCCC1` (configuration not stated), the EC50 in the series with SK-N-SH [1] was determined as 15.7 µM; in the series with HeLa [10] (Homo sapiens, HeLa, 2 h), 32.9 µM. The cytotoxic concentration (CC50) in series [6] is 41.7 µM; in series [5], 26 µM. Moreover, the Activity in series [7] was 58%; in the series with HeLa [10] it was 51%; in the series on SK-N-SH [11], 90.6%; with PC-12, above 200%. In addition, the outcome in the series on SK-N-SH [8] was Active. Further, the outcome in the series with HeLa [9] was inactive.
